Screening results (PubChem BioAssay)
Most compounds without a hit are left out; they make up all but 1.8% or so of the library.
M5 antag: CHRM5 antagonism in calcium assay | hit rate 0.59% among 360,000 | P08912 | inhibition, % at 3 µM | CHO-hM5 cells, Fluo-8 calcium fluorescence, ACh EC80;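 active = inhibition above a per-plate cutoff, the mean of that plate's test compounds plus 3 SD, cut at about 27% in these data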;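 note: 0% = acetylcholine EC80 with DMSO and 100% = DMSO without agonist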
M5 ag: agonists of human muscarinic M5 receptor (CHRM5) | AID 624037 | CHO-K1 hM5 cells, Fluo-8 calcium fluorescence; 0% DMSO wells, 100% maximal acetylcholine response | hit rate 0.19% among 360,000 | P08912 | activation, % at 3 µM;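 active = activation above the run's mean over test compounds plus 3 SD, cut at about 23% in these data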;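 note: signal is peak over basal fluorescence ratio across the kinetic read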
CHRM5 PAM: potentiates acetylcholine response at human M5 receptor; P08912; activation, % at 3 µM; hit rate 0.3% among 360,000; CHO-K1 hM5, Fluo-8 calcium, ACh EC20 PAM; 0% = ACh EC20, 100% = ACh EC100; AID 624038;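 active = activation above the run cutoff, the mean activation of all test compounds plus 3 SD, cut at about 18% in these data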
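Probe or stimulus: acetylcholine, EC20 level; Assay system: human M5 receptor in CHO-K1 cells; Schedule: compound preincubation 140 s before EC20 acetylcholine addition; Technique: intracellular calcium via Fluo-8 fluorescence; Dosing: single-point, 3 µM nominal; Read-out basis: percent activation from peak-over-basal fluorescence ratio, scaled EC20-to-EC100 acetylcholine; Repeats: one well per compound, no replicates.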
M4 ag: agonists of human muscarinic M4 receptor (CHRM4) | P08173 | CHO-K1 hM4/Gqi5, Fluo-8 calcium fluorescence; vehicle 0%, full acetylcholine response 100% | activation, % at 3 µM | hit rate 0.14% among 360,000 | AID 624127;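 active = activation above the run mean over all test wells plus 3 SD, cut at about 32% in these data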;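 note: peak over basal fluorescence ratio per well then scaled between controls; 0% = DMSO wells and 100% = acetylcholine at EC100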
Target sequence (P08173 whole entry, looked up): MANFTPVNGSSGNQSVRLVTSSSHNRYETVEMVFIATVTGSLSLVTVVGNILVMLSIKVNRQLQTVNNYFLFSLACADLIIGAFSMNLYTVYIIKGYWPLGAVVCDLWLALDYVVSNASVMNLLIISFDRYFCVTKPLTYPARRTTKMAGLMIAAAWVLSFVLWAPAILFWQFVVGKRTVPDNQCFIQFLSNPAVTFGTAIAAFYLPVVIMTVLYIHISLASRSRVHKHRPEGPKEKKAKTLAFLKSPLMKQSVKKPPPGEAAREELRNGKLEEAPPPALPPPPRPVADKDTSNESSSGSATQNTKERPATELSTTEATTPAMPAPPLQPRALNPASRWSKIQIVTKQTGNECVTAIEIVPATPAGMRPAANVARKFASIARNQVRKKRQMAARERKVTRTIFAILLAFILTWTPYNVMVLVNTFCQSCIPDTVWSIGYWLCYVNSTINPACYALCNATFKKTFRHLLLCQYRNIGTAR
CHRM4 PAM: potentiates acetylcholine response at human M4 receptor; CHO-K1 hM4/Gqi5, Fluo-8 calcium fluorescence, ACh EC20; 0% = ACh EC20, 100% = maximal ACh; activation, % at 3 µM; hit rate 0.4% among 360,000;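 active = activation above its plate's cutoff, the mean activation of sample wells plus 3 SD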
M4 antag: blocks acetylcholine activation of human M4 receptor | inhibition, % at 3 µM | CHO-hM4 cells, ACh EC80, Fluo-8 calcium fluorescence | hit rate 0.73% among 360,000 | P08173 | AID 624125;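 active = inhibition above its plate's cutoff, the mean inhibition of sample wells plus 3 SD, cut at about 27% in these data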;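 note: 0% = acetylcholine EC80 with DMSO and 100% = DMSO without agonist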
* = called active by the depositor.

SMILES	M5 antag	M5 ag	CHRM5 PAM	M4 ag	CHRM4 PAM	M4 antag
Cc1cccc(NC(=O)CSc2nc3ccccc3c(=O)n2CC2CCCO2)c1 (stereo not given)	-2	0	-2	2	2	2
CC1(C(=O)NCc2ccccc2)CN(S(C)(=O)=O)CC(=O)N1Cc1cccc(F)c1 (stereo not given)	6	2	-1	6	24*	-6
O=C(CCc1nnc(CCCCc2ccccc2)o1)NCCN1CCOC1=O	5	-2	8	0	-1	-5
C/C(=N\NC(=O)Cc1ccc(Cl)cc1)c1cccnc1	13	0	-6	0	-5	9
O=C1NC(Cc2ccc(O)cc2)c2nc3cc(F)ccc3c(=O)n2-c2cc3ccccc3cc21 (stereo not given)	1	2	-5	15	-3	3
Cc1ccccc1C1c2[nH]c3ccccc3c2CCN1CCCn1cccn1 (stereo not given)	14	-17	-23	0	-43	61*
CN(C(=O)COC(=O)c1ccc2ccccc2n1)C1CCCCC1	0	2	11	2	25*	2
CCOc1ccccc1NC(=O)COC(=O)Cc1cccs1	-13	-2	6	-3	-15	100*
CCN(CC)c1ccc(-c2sc(Nc3ccccc3)n[n+]2-c2ccc(F)cc2)cc1	26	20	-11	22	-6	-4
Cc1ccc(S(=O)(=O)/N=C2/NC(=O)/C(=C/c3cc([N+](=O)[O-])ccc3O)S2)cc1	8	49*	-18	108*	-26	30*
CN(C)S(=O)(=O)c1cccc(CSCc2cccc(S(=O)(=O)N(C)C)c2)c1	41*	11	-16	15	-10	19
Cc1[nH]n(-c2ccccc2)c(=O)c1/C=N/NC(=O)c1ccccc1F	19	-3	-2	1	-2	-8
CCOC(=O)c1sc(=S)n(-c2ccccc2Cl)c1SC	23	-7	-27	-1	-16	54*
COc1ccc2nc3ccccc3nc2c1NC(=O)c1ccccc1Cl	28*	0	-14	7	-10	3
Cc1ccc(C(=O)c2c(C)oc3c2C(=O)C(=O)c2ccccc2-3)cc1	12	-5	-8	6	-7	7
C[C@H]1CN([C@@H](C)CO)C(=O)Cc2cc(NS(=O)(=O)c3cccs3)ccc2O[C@H]1CN(C)S(=O)(=O)c1cn(C)cn1	1	-5	-3	3	-14	32*
COc1ccc(NS(=O)(=O)c2ccc(NC(=S)NCC3CCCO3)cc2)cc1 (stereo not given)	27*	3	-9	12	-8	7
CCn1c(-c2cc(-c3ccc(C)cc3)nc3ccccc23)n[nH]c1=S	98*	-12	-32	0	4	-1
O=C(CN1C(=O)c2ccccc2C1=O)Nc1cccc(S(=O)(=O)Nc2ccccc2Cl)c1	-2	2	2	4	25*	-2
CC(Oc1ccc(F)cc1)C(=O)Nc1ccc(S(=O)(=O)NC2=NCCCCC2)cc1 (stereo not given)	15	17	-7	17	2	1
COc1ccc(-c2nc3ccccn3c2NCc2ccc3c(c2)OCO3)cc1	10	-6	-35	8	-11	6
O=C1NC[C@H](c2ccccc2)OC(=O)[C@H](Cc2ccc(F)cc2)CC/C=C/C[C@H]1CC(=O)N(CCO)Cc1ccccc1	22	2	-28	18	-2	27*
COc1ccc(S(=O)(=O)N2CCCCCC2)cc1C(=O)NCc1ccccc1Cl	-2	0	-1	0	26*	-3
CC(=O)c1cccc(NC(=O)CN(C)S(=O)(=O)c2ccc3c(c2)CC(C)N3C(C)=O)c1 (stereo not given)	-15	7	0	8	-3	-5
CC(S(=O)(=O)c1ccccc1)S(=O)(=O)c1ccccc1	16	-1	-3	1	-1	-1
SMILES	M5 antag	M5 ag	CHRM5 PAM	M4 ag	CHRM4 PAM	M4 antag
COc1ccccc1NC(=S)N1CCn2cccc2C1c1cccnc1 (stereo not given)	15	-2	0	1	-3	4
COc1ccc(C(=O)NNC(=S)NC(=O)C(C)(C)C)cc1	12	27*	-19	88*	-30	8
S=C(NCc1cccnc1)Nc1cc(Cl)cc(Cl)c1	30*	2	-22	16	-15	-2
C[C@@H]1CCCCO[C@@H](CN(C)C(=O)CCCN(C)C)[C@@H](C)CN([C@H](C)CO)C(=O)c2cc(N(C)C)ccc2O1	-5	3	4	1	-7	9
O=C(NC1CCN(S(=O)(=O)c2cccc(Cl)c2)CC1)C1CCCCC1	-4	-1	6	0	-3	-3
O=C(C[n+]1cc(-c2ccccc2)n2c1CCCCC2)c1ccc(Cl)cc1	-2	-10	0	0	0	-6
Cc1cc2nnc(SCC(=O)Nc3cccc(S(=O)(=O)N4CCOCC4)c3)n2c2ccccc12	-2	-3	4	4	-8	5
CN1CC(=O)N(CC(=O)NCc2ccc(F)cc2)c2ccccc2C1=O	-1	-4	7	1	7	-6
CC(OC(=O)/C(C#N)=C/c1ccc(N(C)C)cc1)C(=O)N(C)Cc1ccccc1 (stereo not given)	12	32*	-11	19	-13	6
CN1OC[C@@H]2CN(C(=O)Nc3ccccc3)[C@H](c3ccc(N4CCCCC4)cc3)C[C@@H]21	0	-4	-6	1	11	-25
O=C(Nc1cccc(C(F)(F)F)c1)C(=O)N1CCCCC1	-7	1	20*	0	8	5
Cc1ccn2c(NCc3ccccc3)c(-c3cccc(SC4CCCCC4)c3)nc2c1	13	-6	-11	4	-8	11
NC(=S)Nn1c(-c2ccccc2)nc2ccccc2c1=O	-4	2	22*	2	18	-2
COc1cccc(N2CCN(c3ncnc4c3[nH]c3ccc(F)cc34)CC2C)c1 (stereo not given)	77*	7	-23	28	-23	85*
CCOc1ccc(CCNC(=O)c2cc(C)on2)cc1OCC	-5	-2	-3	2	21*	-15
CCc1ccc(OC2(C)CCN(Cc3ccc(SC)cc3)C2)cc1 (stereo not given)	2	-2	-6	0	-8	-16
